According to ChEMBL document CHEMBL2057169, “Discovery of novel tricyclic compounds as squalene synthase inhibitors” (Bioorg Med Chem, 2012):

Legend:
[1] = molecular target: T1, Squalene synthase (Rattus norvegicus, UniProt Q02769); test: Inhibition of squalene synthase in rat hepatic cells; assay type: cell-based
T1 sequence (Q02769 whole entry): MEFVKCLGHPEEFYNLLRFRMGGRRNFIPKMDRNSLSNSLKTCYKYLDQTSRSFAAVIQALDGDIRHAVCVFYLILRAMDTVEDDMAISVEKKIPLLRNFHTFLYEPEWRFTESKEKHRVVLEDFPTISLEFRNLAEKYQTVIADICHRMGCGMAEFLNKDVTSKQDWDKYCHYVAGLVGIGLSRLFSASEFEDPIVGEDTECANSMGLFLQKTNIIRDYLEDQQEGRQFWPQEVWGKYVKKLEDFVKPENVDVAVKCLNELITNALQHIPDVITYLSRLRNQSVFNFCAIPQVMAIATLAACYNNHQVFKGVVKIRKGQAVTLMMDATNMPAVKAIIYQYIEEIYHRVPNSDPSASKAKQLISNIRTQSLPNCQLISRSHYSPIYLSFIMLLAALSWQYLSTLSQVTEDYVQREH

[2] = test system: Hepatocyte; test: Inhibition of cholesterol synthesis in rat hepatocytes assessed as formation of cholesterol using [14C]mevalonolactone as substrate after 1 hr by radioactivity assay; assay type: functional, cell-based
Method in brief: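 Rat hepatocytes isolated by two-step portal-vein perfusion (EGTA buffer, then 0.05% collagenase). Cells were kept if viability was over 80% by trypan blue and seeded at 10^6 cells/well in DMEM with 10% LPDS. Next day they got 5% LPDS medium with inhibitor at 0–3000 nM for 1 h at 37 °C, then [14C]mevalonolactone for 1 h. Lysates were saponified, [14C]cholesterol corrected by [3H]cholesterol recovery and BCA protein, and % inhibition taken versus 0 nM wells. Triplicate wells; three experiments.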

[3] = test system: marmosets; test: Lipid lowering effect in marmosets assessed as reduction in plasma total cholesterol level at 100 mg/kg, po administered once daily for 7 days; assay type: functional; conditions: Callitrichinae sp., in Callithrix jacchus, 168 h
Method in brief: (§1)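 Common marmosets, n = 8 per group, matched for body weight and plasma lipids. They were dosed orally at 100 mg/kg in 0.5% methylcellulose (5 ml/kg) once daily for 7 days. Nonfasted blood was drawn before dosing and the morning after the last dose. HDL was precipitated, then its cholesterol assayed enzymatically; non-HDL = total minus HDL cholesterol. Change was expressed relative to pre-values.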

[4] = test system: marmosets; test: Lipid lowering effect in marmosets assessed as reduction in plasma HDL-cholesterol level at 100 mg/kg, po administered once daily for 7 days; assay type: functional; conditions: Callitrichinae sp., in Callithrix jacchus, 168 h; method in brief: as §1
[5] = test system: marmosets; test: Lipid lowering effect in marmosets assessed as reduction in plasma non HDL-cholesterol level at 100 mg/kg, po administered once daily for 7 days; assay type: functional; conditions: Callitrichinae sp., in Callithrix jacchus, 168 h; method in brief: as §1
[6] = test system: marmosets; test: Lipid lowering effect in marmosets assessed as reduction in plasma triglyceride level at 100 mg/kg, po administered once daily for 7 days; assay type: functional; conditions: Callitrichinae sp., in Callithrix jacchus, 168 h; method in brief: as §1
[7] = test system: Rattus norvegicus; test: Inhibition of cholesterol synthesis in Wistar rat liver assessed as reduction of [14C]-cholesterol level at 3 mg/kg, po administered as single dose measured after 1 hr by liquid scintillation counting; assay type: functional
Method in brief: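 Male Wistar rats, 6 weeks old, n = 4-6, dosed orally at 3 mg/kg in 0.5% methylcellulose, with equimolar NaOH or NaHCO3 added; vehicle-only controls. At 1 h, [14C]mevalonic acid (5 µCi/5 ml/kg) was given ip, and rats were killed 1 h later.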

| Structure (SMILES) | IC50 [1] [nM] | IC50 [2] [nM] | inhibition in vivo at 100 mg/kg [3] [%] | inhibition in vivo at 100 mg/kg [4] [%] | inhibition in vivo at 100 mg/kg [5] [%] | inhibition in vivo at 100 mg/kg [6] [%] | inhibition in vivo at 3 mg/kg [7] [%] |
| --- | --- | --- | --- | --- | --- | --- | --- |
| O=C(O)CC1OC(c2cccc3ccccc23)c2cc(Cl)ccc2-n2cccc21 (stereo not drawn) | > 600 |  |  |  |  |  |  |
| O=C(O)CC1OC(c2cccc(Cl)c2Cl)c2cc(Cl)ccc2-n2cccc21 (stereo not drawn) | 52 |  |  |  |  |  |  |
| O=C(O)CC1OC(c2cccc3c2OCCO3)c2cc(Cl)ccc2-n2cccc21 (stereo not drawn) | 440 |  |  |  |  |  |  |
| COc1cccc([C@@H]2O[C@@H](CC(=O)N3CCC(CC(=O)O)CC3)c3cccn3-c3ccc(Cl)cc32)c1OC | > 600 |  |  |  |  |  |  |
| COc1cccc([C@H]2O[C@H](CC(=O)N3CCC(CC(=O)O)CC3)c3cccn3-c3ccc(Cl)cc32)c1OC |  | 49 | 4 | -11 | 9 | 28 |  |
| COc1cccc([C@H]2O[C@H](CC(=O)N3CCC(C(=O)O)CC3)c3cccn3-c3ccc(Cl)cc32)c1OC | 3.4 | 170 |  |  |  |  |  |
| COc1cccc([C@H]2O[C@H](CC(=O)N3CCC[C@H](C(=O)O)C3)c3cccn3-c3ccc(Cl)cc32)c1OC | 2.3 | 60 |  |  |  |  |  |
| COc1cccc([C@H]2O[C@H](CC(=O)N3CCN(CC(=O)O)CC3)c3cccn3-c3ccc(Cl)cc32)c1OC | 4.3 | 150 |  |  |  |  |  |
| COc1cccc([C@H]2O[C@H](CC(=O)NCC(=O)O)c3cccn3-c3ccc(Cl)cc32)c1OC | 2.3 | 94 |  |  |  |  |  |
| COc1cccc([C@H]2O[C@H](CC(=O)NCCC(=O)O)c3cccn3-c3ccc(Cl)cc32)c1OC | 2.9 | 160 |  |  |  |  |  |
| COc1cccc([C@H]2O[C@H](CC(=O)Nc3cccc(C(=O)O)c3)c3cccn3-c3ccc(Cl)cc32)c1OC | 4 | 150 |  |  |  |  |  |
| COc1cccc([C@H]2O[C@H](CCC(=O)O)c3cccn3-c3ccc(Cl)cc32)c1OC | 3.1 | > 1000 |  |  |  |  |  |
| COc1cccc([C@H]2O[C@H](CCC(=O)N3CCC(CC(=O)O)CC3)c3cccn3-c3ccc(Cl)cc32)c1OC | 2.4 | 93 |  |  |  |  | 35 |
| COc1cccc([C@H]2O[C@H](CCC(=O)N3CCC[C@H](C(=O)O)C3)c3cccn3-c3ccc(Cl)cc32)c1OC | 1.4 | 70 | 9 | -21 | 23 | 21 | 53 |
| COc1cccc([C@H]2O[C@H](CCC(=O)N3CC(C(=O)O)C3)c3cccn3-c3ccc(Cl)cc32)c1OC | 2.2 | 23 |  |  |  |  | 31 |
| COc1cccc([C@H]2O[C@H](CCC(=O)N3CC(CC(=O)O)C3)c3cccn3-c3ccc(Cl)cc32)c1OC | 7 | 36 |  |  |  |  | 41 |
| COc1cccc([C@H]2O[C@H](CCC(=O)N3CCC(OCC(=O)O)CC3)c3cccn3-c3ccc(Cl)cc32)c1OC | 0.8 | 7.2 |  |  |  |  | 18 |
| COc1cccc([C@H]2O[C@H](CCC(=O)N3CCC(OCCC(=O)O)CC3)c3cccn3-c3ccc(Cl)cc32)c1OC | 1.4 | 35 |  |  |  |  | 23 |
| COc1cccc([C@H]2O[C@H](CCC(=O)N3CCC(COCC(=O)O)CC3)c3cccn3-c3ccc(Cl)cc32)c1OC | 0.9 | 10 |  |  |  |  | 7 |
| COc1cccc([C@H]2O[C@H](CCC(=O)N3CCOC(C(=O)O)C3)c3cccn3-c3ccc(Cl)cc32)c1OC (stereo partly drawn) | 1.6 | 9.7 |  |  |  |  | 13 |
| COc1cccc([C@H]2O[C@H](CCC(=O)N3CCN(CC(=O)O)C(=O)C3)c3cccn3-c3ccc(Cl)cc32)c1OC | 2.2 | 11 |  |  |  |  | 1 |
| COc1cccc([C@H]2O[C@H](CCn3cc(C(=O)O)nn3)c3cccn3-c3ccc(Cl)cc32)c1OC | 0.59 | 25 |  |  |  |  | 44 |

| Structure (SMILES) | IC50 [1] [nM] | IC50 [2] [nM] | inhibition in vivo at 100 mg/kg [3] [%] | inhibition in vivo at 100 mg/kg [4] [%] | inhibition in vivo at 100 mg/kg [5] [%] | inhibition in vivo at 100 mg/kg [6] [%] | inhibition in vivo at 3 mg/kg [7] [%] |
| --- | --- | --- | --- | --- | --- | --- | --- |
| COc1cccc([C@H]2O[C@H](CCn3cc(CC(=O)O)nn3)c3cccn3-c3ccc(Cl)cc32)c1OC | 0.51 | 24 | 10 | -8 | 21 | 24 | 66 |
| COc1cccc([C@H]2O[C@H](CCn3nncc3CC(=O)O)c3cccn3-c3ccc(Cl)cc32)c1OC | 0.81 | 41 |  |  |  |  | 50 |
| COc1cccc([C@H]2O[C@H](CCn3cc(COCC(=O)O)nn3)c3cccn3-c3ccc(Cl)cc32)c1OC | 0.68 | 19 |  |  |  |  | 18 |
| COc1cccc([C@H]2O[C@H](CCn3cc(COC(C)(C)C(=O)O)nn3)c3cccn3-c3ccc(Cl)cc32)c1OC | 0.69 | 7.3 |  |  |  |  | 36 |
| CCC(CC)(OCc1cn(CC[C@H]2O[C@H](c3cccc(OC)c3OC)c3cc(Cl)ccc3-n3cccc32)nn1)C(=O)O | 1.7 | 14 |  |  |  |  | 45 |
| COc1cccc([C@H]2O[C@H](CCn3ccc(CC(=O)O)n3)c3cccn3-c3ccc(Cl)cc32)c1OC | 1.3 | 58 | 27 | -10 | 52 | 16 | 64 |
| COc1cccc([C@H]2O[C@H](CCn3nccc3CC(=O)O)c3cccn3-c3ccc(Cl)cc32)c1OC | 1.6 | 210 |  |  |  |  | 5 |
| COc1cccc([C@H]2O[C@H](CCn3cc(C(=O)O)cn3)c3cccn3-c3ccc(Cl)cc32)c1OC | 2.1 | 54 |  |  |  |  | 56 |
| COc1cccc([C@H]2O[C@H](CCn3cc(CC(=O)O)cn3)c3cccn3-c3ccc(Cl)cc32)c1OC | 3.1 | 62 |  |  |  |  | 34 |
| COc1cccc([C@H]2O[C@H](CCn3nnc(C(=O)O)n3)c3cccn3-c3ccc(Cl)cc32)c1OC | 0.89 | 18 |  |  |  |  | 38 |
| COc1cccc([C@H]2O[C@H](CCn3nnnc3CC(=O)O)c3cccn3-c3ccc(Cl)cc32)c1OC | 1.1 | 130 |  |  |  |  |  |
| COc1cccc([C@H]2O[C@H](CCn3nnc(CCC(=O)O)n3)c3cccn3-c3ccc(Cl)cc32)c1OC | 0.85 | 70 |  |  |  |  | 64 |
| COc1cccc([C@H]2O[C@H](CCn3nnc(C(C)(C)C(=O)O)n3)c3cccn3-c3ccc(Cl)cc32)c1OC | 1.1 | 58 |  |  |  |  | 44 |
| COc1cccc([C@H]2O[C@H](CCn3nnc(C4(C(=O)O)CC4)n3)c3cccn3-c3ccc(Cl)cc32)c1OC | 1.7 | 52 |  |  |  |  | 53 |
| COc1cccc([C@H]2O[C@H](CCn3nnc(COC(C)(C)C(=O)O)n3)c3cccn3-c3ccc(Cl)cc32)c1OC | 2.5 | 10 |  |  |  |  | 51 |
| COC(=O)CC1OC(c2cccc(OC)c2OC)c2cc(Cl)ccc2-n2cccc21 (racemic) | 220 |  |  |  |  |  |  |
| COc1cccc(C2OC(CC(=O)O)c3cccn3-c3ccc(Cl)cc32)c1OC (racemic) | 3.3 | 250 |  |  |  |  |  |
| COc1cccc(C2OC(CC(=O)N3CCC(CC(=O)O)CC3)c3cccn3-c3ccc(Cl)cc32)c1OC (racemic) | 2.7 | 63 |  |  |  |  |  |
| COc1cccc(C2OC(CC(=O)O)c3ccc(Cl)n3-c3ccc(Cl)cc32)c1OC (racemic) | 1.6 | 560 |  |  |  |  |  |
| COc1cccc(C2OC(CC(=O)O)c3ccc(CN(C)C)n3-c3ccc(Cl)cc32)c1OC (racemic) | 540 |  |  |  |  |  |  |
| COc1cccc(C2OC(CC(=O)O)c3ccc(CN4CCOCC4)n3-c3ccc(Cl)cc32)c1OC (racemic) | 7.6 | 160 |  |  |  |  |  |
| COc1cccc([C@H]2O[C@H](CC(=O)N3CCC(CC(=O)O)CC3)C(=O)N(CC(C)(C)COC(C)=O)c3ccc(Cl)cc32)c1OC [LAPAQUISTAT ACETATE] |  |  | 23 | 14 | 29 | 25 |  |
